Experimental data: ChEMBL document CHEMBL3632581, “Dimers of Melampomagnolide B Exhibit Potent Anticancer Activity against Hematological and Solid Tumor Cells” (J Med Chem, 2015)

Columns and labels:
MCF7 = test: Cytotoxicity against human MCF7 cells after 48 hrs by SRB assay; assay type: functional; conditions: MCF7, 48 h
Outline: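 NCI-60 screen: cells in RPMI 1640 with 5% FBS and 2 mM L-glutamine, preincubated 24 h at 37 °C. Compound was then added for 48 h at five concentrations (10−4 to 10−8 M). Cells were fixed with cold TCA and stained with 0.4% SRB in 1% acetic acid, and OD read at 515 nm. GI50 is the concentration halving net protein increase versus control.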

A549 = test: Cytotoxicity against human A549 cells after 48 hrs by SRB assay; assay type: functional; conditions: A549, 48 h
Outline: (§1)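 NCI-60 five-dose screen at 10−8 to 10−4 M. Cells were plated at 5,000–40,000/well in RPMI 1640 with 5% FBS and 2 mM L-glutamine, then preincubated 24 h, and time-zero plates were TCA-fixed. Compound was added from DMSO stocks and exposed 48 h at 37 °C. Cells were TCA-fixed, SRB-stained, and read at 515 nm. LC50 is the concentration halving the cell population through cell death.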

Malme-3M = test: Cytotoxicity against human MALME-3M cells after 48 hrs by SRB assay; assay type: functional; outline: as §1
COLO 205 = test: Cytotoxicity against human COLO205 cells after 48 hrs by SRB assay; assay type: functional; conditions: COLO 205, 48 h; outline: as §1
HT-29 = test: Cytotoxicity against human HT-29 cells after 48 hrs by SRB assay; assay type: functional; conditions: HT-29, 48 h; outline: as §1
UACC-257 = test: Cytotoxicity against human UACC257 cells after 48 hrs by SRB assay; assay type: functional; conditions: UACC-257, 48 h
Outline: (§2)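 NCI-60 screen: cells grown in RPMI 1640 with 5% FBS and 2 mM L-glutamine, plated at 5,000–40,000 cells/well by doubling time, and preincubated 24 h at 37 °C before drug. Drug was diluted from DMSO stock and given at five concentrations, 10−4 to 10−8 M, for 48 h. Cells fixed with cold TCA, SRB stained, OD read at 515 nm against time-zero and vehicle plates. LC50 taken as the concentration that halves cell population through cell death.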

SF-539 = test: Cytotoxicity against human SF539 cells after 48 hrs by SRB assay; assay type: functional; conditions: SF-539, 48 h; outline: as §1
CCRF-CEM = test: Cytotoxicity against human CCRF-CEM cells after 48 hrs by SRB assay; assay type: functional; outline: as §1
HL-60(TB) = test: Cytotoxicity against human HL-60(TB) cells after 48 hrs by SRB assay; assay type: functional; conditions: HL-60, 48 h; outline: as §1
[1] = Antileukemic activity against human M9-ENL1 cells after 24 hrs by annexin V/7-AAD staining-based flow cytometric analysis; assay type: functional, cell-based
Outline: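 M9-ENL1 cells in alpha-MEM with 5% human plasma, 20% FBS, SCF, IL-3, IL-7 and FLT3. Drug came from a DMSO stock diluted in PBS (≤0.5% DMSO final), for 24 h over 0.5-10 μM. Cells negative for both annexin V and 7-AAD were taken as non-apoptotic and normalized to vehicle. EC50 read from dose-response curves, triplicate.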

SF-295 = test: Cytotoxicity against human SF295 cells after 48 hrs by SRB assay; assay type: functional; conditions: SF-295, 48 h; outline: as §1
SK-MEL-28 = test: Cytotoxicity against human SK-MEL-28 cells after 48 hrs by SRB assay; assay type: functional; conditions: SK-MEL-28, 48 h; outline: as §1
NCI-H460 = test: Cytotoxicity against human NCI-H460 cells after 48 hrs by SRB assay; assay type: functional; conditions: NCI-H460, 48 h; outline: as §1
OVCAR-5 = test: Cytotoxicity against human OVCAR5 cells after 48 hrs by SRB assay; assay type: functional; conditions: OVCAR-5, 48 h; outline: as §1
ACHN = test: Cytotoxicity against human ACHN cells after 48 hrs by SRB assay; assay type: functional; outline: as §1
SN12C = test: Cytotoxicity against human SN12C cells after 48 hrs by SRB assay; assay type: functional; outline: as §1
TK-10 = test: Cytotoxicity against human TK10 cells after 48 hrs by SRB assay; assay type: functional; conditions: TK-10, 48 h; outline: as §2
HOP-92 = test: Cytotoxicity against human HOP92 cells after 48 hrs by SRB assay; assay type: functional; conditions: HOP-92, 48 h; outline: as §1
A498 = test: Cytotoxicity against human A498 cells after 48 hrs by SRB assay; assay type: functional; conditions: A498, 48 h; outline: as §1
[2] = Antileukemic activity against human AML01 cells after 24 hrs by annexin V/7-AAD staining-based flow cytometric analysis; assay type: functional, cell-based
Outline: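 Primary AML specimens from consenting donors, isolated by Ficoll-Paque gradient and sometimes cryopreserved. Cells were held 1 h in serum-free IMDM with 20% BIT 9500, LDL and β-mercaptoethanol before drug (DMSO stock diluted in PBS, ≤0.5% DMSO final). Exposure was 24 h over 0.5-10 μM. Annexin V/7-AAD double-negative cells, normalized to vehicle, gave the EC50. Run in triplicate.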

MOLT-4 = test: Cytotoxicity against human MOLT4 cells after 48 hrs by SRB assay; assay type: functional; conditions: MOLT-4, 48 h; outline: as §1
NCI-H226 = test: Cytotoxicity against human NCI-H226 cells after 48 hrs by SRB assay; assay type: functional; conditions: NCI-H226, 48 h; outline: as §1
HCT-116 = test: Cytotoxicity against human HCT116 cells after 48 hrs by SRB assay; assay type: functional; conditions: HCT-116, 48 h; outline: as §1
[3] = Potency index, ratio of parthenolide EC50 to compound EC50 for human M9-ENL1 cells; assay type: functional
SR = test: Cytotoxicity against human SR cells after 48 hrs by SRB assay; assay type: functional; outline: as §2
MDA-MB-435 = test: Cytotoxicity against human MDA-MB-435 cells after 48 hrs by SRB assay; assay type: functional; conditions: MDA-MB-435, 48 h; outline: as §1
CAKI-1 = test: Cytotoxicity against human Caki1 cells after 48 hrs by SRB assay; assay type: functional; conditions: CAKI-1, 48 h; outline: as §1
[4] = Cytotoxicity against human NCI-ADR-RES cells after 48 hrs by SRB assay; assay type: functional; outline: as §1
KM12 = test: Cytotoxicity against human KM12 cells after 48 hrs by SRB assay; assay type: functional; conditions: KM12, 48 h; outline: as §1
MDA-MB-231 = test: Cytotoxicity against human MDA-MB-231 cells after 48 hrs by SRB assay; assay type: functional; conditions: MDA-MB-231, 48 h; outline: as §1
SF-268 = test: Cytotoxicity against human SF268 cells after 48 hrs by SRB assay; assay type: functional; conditions: SF-268, 48 h; outline: as §1
[5] = read-out: LC50 (the source's name)

SMILES: C=C1C(=O)O[C@H]2[C@H]1CC/C(COC(=O)NCCCCNC(=O)OC/C1=C/CC[C@@]3(C)O[C@H]3[C@H]3OC(=O)C(=C)[C@@H]3CC1)=C\CC[C@@]1(C)O[C@@H]21
- GI50 (MCF7): 380 nM
- GI50 (A549): 8.02 µM
- CC50 (A549; [5]): 58.7 µM
- GI50 (Malme-3M): 450 nM
- CC50 (Malme-3M; [5]): 8.43 µM
- GI50 (COLO 205): 460 nM
- CC50 (COLO 205; [5]): 5.79 µM
- GI50 (HT-29): 600 nM
- CC50 (HT-29; [5]): > 100 µM
- GI50 (UACC-257): 1680 nM
- CC50 (UACC-257; [5]): 22.9 µM
- GI50 (SF-539): 1550 nM
- CC50 (SF-539; [5]): 8.84 µM
- GI50 (CCRF-CEM): 270 nM
- CC50 (CCRF-CEM; [5]): > 100 µM
- GI50 (HL-60(TB)): 250 nM
- CC50 (HL-60(TB); [5]): > 100 µM
- EC50 [1]: 1500 nM
- GI50 (SF-295): 13 µM
- CC50 (SF-295; [5]): 57.7 µM
- GI50 (SK-MEL-28): 520 nM
- CC50 (SK-MEL-28; [5]): 8.08 µM
- GI50 (NCI-H460): 4.61 µM
- CC50 (NCI-H460; [5]): 60.7 µM
- GI50 (OVCAR-5): 1750 nM
- CC50 (OVCAR-5; [5]): 7.79 µM
- GI50 (ACHN): 3.44 µM
- CC50 (ACHN; [5]): 39.8 µM
- GI50 (SN12C): 2750 nM
- CC50 (SN12C; [5]): 39.5 µM
- GI50 (TK-10): 1610 nM
- CC50 (TK-10; [5]): 11.3 µM
- GI50 (HOP-92): 280 nM
- CC50 (HOP-92; [5]): 46.1 µM
- GI50 (A498): 6.36 µM
- CC50 (A498; [5]): 43.9 µM
- EC50 [2]: 2200 nM
- GI50 (MOLT-4): 1470 nM
- CC50 (MOLT-4; [5]): > 100 µM
- GI50 (NCI-H226): 11.4 µM
- CC50 (NCI-H226; [5]): 81.6 µM
- GI50 (HCT-116): 1120 nM
- CC50 (HCT-116; [5]): 6.19 µM
- Ratio EC50 [3]: 2
- GI50 (SR): 540 nM
- CC50 (SR; [5]): > 100 µM
- GI50 (MDA-MB-435): 1240 nM
- CC50 (MDA-MB-435; [5]): 9.42 µM
- GI50 (CAKI-1): 10.8 µM
- CC50 (CAKI-1; [5]): 49.1 µM
- GI50 [4]: 37.7 µM
- CC50 [4, 5]: > 100 µM
- GI50 (KM12): 3.18 µM
- CC50 (KM12; [5]): 43.3 µM
- GI50 (MDA-MB-231): 1530 nM
- LC50 (MDA-MB-231): 6.83 µM
- GI50 (SF-268): 3.18 µM
- CC50 (SF-268; [5]): 51 µM
